Measured values from paper PMC7239729 (Pharmacology, biochemistry, and behavior, 2020).
Several values for one entry are separate records, joined by “and”; a condition that tells them apart may be missing. Equal entries are not always repeated. Where two headings read alike, the source gives them in different places.

Legend:
hCB1 receptors = conditions: ref Wouters et al., 2019; cited from earlier work
[1] = human liver microsome incubation; format: in vitro ADME
In short: (§1)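 Pooled liver microsomes (rat: IGS Sprague-Dawley; human: pooled) at 1 mg protein/mL final with 1 mM NADPH in 50 mM potassium phosphate, pH 7.4, 3 mM MgCl2. Mix preincubated 5 min at 37 °C, then test compound added to 1 μM. Triplicate incubations at 37 °C. Samples at 0, 5, 10, 30 and 60 min quenched in acetonitrile, then extracted with acetonitrile (3:1) and analysed by LC-MS/MS.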

[2] = target: human CB1 (hCB1) receptor (Homo sapiens, UniProt P21554); format: binding; conditions: at both receptors (hCB1 and hCB2)
male ICR mice = test: cannabinoid tetrad in mice; format: in vivo, mouse
hCB2 receptor [3] = target: T1, hCB2 receptor (Homo sapiens, UniProt P34972); test: agonist-stimulated [35S]GTPγS binding, hCB2 HEK293 membranes; format: biochemical; conditions: for CP55,940 more potent than the compound: hCB2, [35S]GTPγS; for CP55,940 greater efficacy than the compound: hCB2, [35S]GTPγS Emax
[4] = metabolite analysis in mouse urine; format: in vivo; conditions: mice, 30 mg/kg i.p., pooled 24 h urine, LC-MS
[5] = rat plasma pharmacokinetics; format: in vivo
In short: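 Four 49-day-old male Long-Evans rats with jugular vein catheters, housed singly in metabolite cages. Test compound given i.p. at 3 mg/kg (3 mg/mL in 7.8% polysorbate 80/92.2% saline). Blood drawn 0.25 h before dosing and 0.25, 0.5, 1, 2, 4, 8 and 24 h after, into chilled K3EDTA. Plasma separated at 4 °C, extracted with acetonitrile (3:1) and analysed by LC-MS/MS.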

hCB1 receptor [6] = target: T2, hCB1 receptor (Homo sapiens, UniProt P21554); test: biochemical; format: biochemical
hCB2 receptor [7] = target: T1, hCB2 receptor; test: inhibition of forskolin-stimulated cAMP production; format: cell-based; conditions: for CP55,940 more potent than the compound: hCB2, cAMP
[8] = rat liver microsome incubation; format: in vitro ADME
In short: as §1

[9] = target: human CB2 (hCB2) receptor (Homo sapiens, UniProt P34972); test: [3H]CP55,940 competition binding, hCB2 HEK293 membranes
hCB1 receptor [10] = target: T2, hCB1 receptor; test: cell-based; format: cell-based
[11] = test system: mice trained to discriminate THC (5.6 mg/kg, i.p.) from vehicle; test: THC drug discrimination in mice; format: in vivo, mouse; conditions: for substitution for THC / effect on response rates compared to vehicle: i.p.; for substitution for THC: EG-018 10 – 100 mg/kg, full substitution ≥ 80% drug-aperture responding; for effect on response rates compared to vehicle: substitution tests; for ED50: Mus musculus
mice = conditions: ref Wiley et al., 2015, cited from earlier work
CB1 = conditions: read-out: affinity; ref Wiley et al., 2015; cited from earlier work
[12] = same dosing procedure; ref Kevin et al., 2017b; cited from earlier work
[13] = human, pooled human liver microsomes, pH 7.4
[14] = i.p., 30 min, THC 3, 10 or 56 mg/kg, EG-018 1-100 mg/kg
[15] = i.p., THC 3, 10 or 56 mg/kg, EG-018 1-100 mg/kg
[16] = male, Long-Evans, rat, plasma, ip, 3 mg/kg
[17] = HEK293, read-out: % of CP55,940 Emax
[18] = Sprague-Dawley, rat, pooled rat liver microsomes, pH 7.4
[19] = rimonabant 3 mg/kg i.v. 10 min before EG-018 56 mg/kg i.v.

T2 sequence (P21554 whole entry): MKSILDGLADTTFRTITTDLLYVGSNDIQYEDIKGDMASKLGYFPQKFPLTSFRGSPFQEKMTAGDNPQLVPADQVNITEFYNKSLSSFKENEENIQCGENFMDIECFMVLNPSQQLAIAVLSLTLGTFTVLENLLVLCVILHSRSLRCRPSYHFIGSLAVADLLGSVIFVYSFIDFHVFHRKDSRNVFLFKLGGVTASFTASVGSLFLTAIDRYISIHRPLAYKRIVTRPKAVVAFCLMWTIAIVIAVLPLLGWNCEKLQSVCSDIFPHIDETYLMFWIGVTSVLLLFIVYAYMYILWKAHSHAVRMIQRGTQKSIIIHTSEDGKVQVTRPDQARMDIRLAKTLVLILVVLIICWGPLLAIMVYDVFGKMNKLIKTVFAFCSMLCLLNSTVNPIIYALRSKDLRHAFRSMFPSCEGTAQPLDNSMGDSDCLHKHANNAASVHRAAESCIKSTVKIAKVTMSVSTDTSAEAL
T1 sequence (P34972 whole entry): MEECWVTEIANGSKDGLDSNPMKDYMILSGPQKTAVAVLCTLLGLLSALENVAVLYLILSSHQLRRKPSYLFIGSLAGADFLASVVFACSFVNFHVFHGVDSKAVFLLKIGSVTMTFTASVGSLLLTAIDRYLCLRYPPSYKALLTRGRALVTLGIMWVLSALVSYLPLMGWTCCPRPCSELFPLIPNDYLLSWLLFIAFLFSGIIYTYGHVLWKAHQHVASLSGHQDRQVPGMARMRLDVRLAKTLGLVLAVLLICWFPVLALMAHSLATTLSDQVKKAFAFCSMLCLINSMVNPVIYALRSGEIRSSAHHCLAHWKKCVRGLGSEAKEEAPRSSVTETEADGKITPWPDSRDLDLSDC
Sequence of human CB2 (hCB2) receptor (P34972 whole entry): as above
Sequence of human CB1 (hCB1) receptor (P21554 whole entry): as the sequence (P21554 whole entry) above

In the case of `CCCCCCC(C)(C)c1ccc([C@@H]2C[C@H](O)CC[C@H]2CCCO)c(O)c1` [CP55,940, reference compound], the “greater potency for mini-Gαi over beta arrestin-2” value (hCB1 receptors) is listed as “four-fold shift in potency”.

For `CCCCCn1c2ccccc2c2cc(C(=O)c3cccc4ccccc34)ccc21` [EG-018, Naphthalen-1-yl(9-pentyl-9H-carbazol-3-yl)methanone], the “CLH (mL/min/kg body wt.)” value ([1]; human liver microsomes, estimated hepatic clearance) was 19.03 mL/min/kg body wt, the “CLint (mL/min/kg body wt.)” value ([1]; human liver microsomes, estimated intrinsic clearance) was 393.09 mL/min/kg body wt and the ER ([1]; human liver microsomes, extraction ratio) was 0.95. For the same compound, the half-life at 1 μM [1, 13] was 2.04 min, the microsomal CLint at 1 μM [1, 13] was 340 µL/min/mg and the “lower affinity than CP55,940” value [2] was 10- to 40 fold. The “antinociception (tail-flick)” value (male ICR mice; 56 mg/kg i.v.) was “did not significantly elicit antinociceptive behavior”, the “catalepsy (ring immobility)” value (male ICR mice; 56 mg/kg i.v.) was “catalepsy” and the rectal temperature (male ICR mice; 56 mg/kg i.v.) was “hypothermia”. For the same compound, the locomotor activity (male ICR mice; 56 mg/kg i.v., 5 min) was “hypomotility”, the locomotor activity (male ICR mice; [14]) was “did not produce significant effects in any of the four assays” and the “antinociception (tail-flick)” value (male ICR mice; [15]) was “did not produce significant effects in any of the four assays”. For the same compound, the “catalepsy (ring immobility)” value (male ICR mice; [15]) was “did not produce significant effects in any of the four assays”, the rectal temperature (male ICR mice; [15]) was “did not produce significant effects in any of the four assays” and the EC50 (hCB2 receptor [3]) was 11.3 nM. For the same compound, the “CP55,940 more potent than the compound” value (hCB2 receptor [3]) was 12 fold, the “CP55,940 greater efficacy than the compound” value (hCB2 receptor [3]) was 2.5 fold and the Emax (hCB2 receptor [3]; read-out: % of CP55,940 Emax) was 40%. For the same compound, the Emax (hCB2 receptor [3]; read-out: Emax±SEM) was 46.2 ± 2.72%, the “parent compound or metabolites in urine” value [4] was “No intact parent compound or metabolites were identified” and the AUC(0-inf) [5, 16] was 168 ng·h/mL. For the same compound, the AUC(0-t) [5, 16] was 154 ng·h/mL, the Cmax [5, 16] was 26 ng/mL and the Tmax [5, 16] was 2 h. The half-life ([5]; male, Long-Evans, rat, plasma, ip, 3 mg/kg, Half life (h), rat plasma, 3 mg/kg i.p.) was 2.5 h, the “CL/F (mL/min/kg body wt.)” value ([5]; rat plasma, 3 mg/kg i.p., observed apparent clearance) was 520.93 mL/min/kg body wt and the “Half life” value ([5]; rat plasma, 3 mg/kg i.p., 3 mg/kg) was 2.53 h. The “less potent than CP55,940” value (hCB1 receptor [6]; hCB1, [35S]GTPγS) was “approximately 90 fold”, the “CP55,940 greater efficacy than the compound” value (hCB1 receptor [6]; hCB1, [35S]GTPγS Emax) was 3.5 fold and the “less efficacy than THC” value (hCB1 receptor [6]; hCB1, [35S]GTPγS Emax) was “approximately 2 fold”. For the same compound, the “activity in [35S]GTPγS binding” value (hCB1 receptor [6]; initial studies, ligands not pre-equilibrated prior to addition of [35S]GTPγS (data not shown)) was “appeared to be inactive”, the Emax (hCB1 receptor [6]; read-out: % of CP55,940 Emax) was 28% and the Emax (hCB1 receptor [6]; read-out: Emax±SEM) was 73.9 ± 9.12%. It also gave an EC50 (hCB2 receptor [7]) of 182 nM, an Emax (hCB2 receptor [7]; [17]) of 48% and an Emax (hCB2 receptor [7]; HEK293, read-out: Emax±SEM) of 28.1 ± 6.14%. For the same compound, the “CP55,940 more potent than the compound” value (hCB2 receptor [7]) was 114 fold, the half-life at 1 μM [8, 18] was 4.29 min and the microsomal CLint at 1 μM [8, 18] was 160 µL/min/mg. For the same compound, the “CLH (mL/min/kg body wt.)” value ([8]; rat liver microsomes, estimated hepatic clearance) was 46.39 mL/min/kg body wt, the “CLint (mL/min/kg body wt.)” value ([8]; rat liver microsomes, estimated intrinsic clearance) was 290.77 mL/min/kg body wt and the ER ([8]; rat liver microsomes, extraction ratio) was 0.84. The Ki ([9]; Ki (nM), hCB2, HEK293 membranes, [3H]CP55,940) was 8 nM and 7.76 nM, the “greater affinity for hCB2 over hCB1” value ([9]; Ki ratio hCB1/hCB2) was “approximately 3 fold” and the Emax (hCB1 receptor [10]; [17]) was 73%. For the same compound, the Emax (hCB1 receptor [10]; HEK293, read-out: Emax±SEM) was 32.9 ± 2.27%, the “CP55,940 more potent than the compound” value (hCB1 receptor [10]; hCB1, cAMP) was 53 fold and the “substitution for THC” value [11] was “did not substitute for THC at any dose”. For the same compound, the “effect on response rates compared to vehicle” value [11] was “Neither THC nor EG-018 significantly affected response rates” and the “greater potency for mini-Gαi over beta arrestin-2” value (hCB1 receptors) was 26 fold.

In the case of `O=C(c1cccc2ccccc12)c1nc2ccccc2n1CCCCCF` [FUBIMINA], the tetrad effects (mice; 56 mg/kg i.v.) is listed as “produced marked tetrad effects in all four measures”, the tetrad effects (mice; doses up to 100 mg/kg i.p.) is listed as “largely without effect” and the Ki (CB1) is listed as 296 nM.

In the case of `CCCCCn1nc(C(=O)Nc2cccc3ccccc23)c2ccccc21` [MN-18], the Tmax [12] is given as roughly 2.5 h.

For `CCCCCn1cc(C(=O)Nc2cccc3ccccc23)c2ccccc21` [NNEI], the Tmax [12] is listed as “approximately 0.5 hours”.

In the case of `CCCCCc1cc(O)c2c(c1)OC(C)(C)[C@@H]1CCC(C)=C[C@@H]21` [THC, delta-9-tetrahydrocannabinol], the locomotor activity (male ICR mice; [14]) is reported as “hypomotility”, the “antinociception (tail-flick)” value (male ICR mice; [15]) is reported as “anti-nociception” and the “catalepsy (ring immobility)” value (male ICR mice; [15]) is reported as “catalepsy”. For the same compound, the rectal temperature (male ICR mice; [15]) was “hypothermia”, the Emax (hCB2 receptor [7]; [17]) was 45% and the Emax (hCB2 receptor [7]; HEK293, read-out: Emax±SEM) was 27.3 ± 3.68%. The “CP55,940 more potent than the compound” value (hCB2 receptor [7]) was 26 fold, the ED50 ([11]; ip, read-out: ED50, substitution for THC) was 2.2 mg/kg and the ED50 ([11]; ip, read-out: ED50 of THC after EG-018 pretreatment) was 1.2 mg/kg. The ED50 ([11]; read-out: ED50 of THC after vehicle pretreatment) was 1.5 mg/kg, the “substitution for THC” value [11] was “fully substituted for itself” and the “effect on response rates compared to vehicle” value [11] was “Neither THC nor EG-018 significantly affected response rates”.

For `CCCCC/C=C\C/C=C\C/C=C\C/C=C\CCCC(=O)NCCO` [anandamide], the “CP55,940 more potent than the compound” value (hCB2 receptor [3]) was 200 fold, the “CP55,940 greater efficacy than the compound” value (hCB2 receptor [3]) was 2.5 fold and the Emax (hCB2 receptor [3]; read-out: Emax±SEM) was 49.2 ± 2.25%.

In the case of `Cc1c(C(=O)NN2CCCCC2)nn(-c2ccc(Cl)cc2Cl)c1-c1ccc(Cl)cc1` [rimonabant, reference compound], the “antagonism of FUBIMINA tetrad effects” value (mice; rimonabant 3 mg/kg i.v. before FUBIMINA 56 mg/kg i.v.) is listed as “reversed”, the “antagonism of EG-018-induced catalepsy” value (male ICR mice; [19]) is listed as “attenuated catalepsy” and the “antagonism of EG-018-induced hypomotility” value (male ICR mice; [19]) is listed as “did not significantly reduce”. The “antagonism of EG-018-induced hypothermia” value (male ICR mice; [19]) was “did not significantly reduce hypothermia”.
